Calls of active or inactive are those of the source. The rule behind the calls is not given here.
How the values were obtained:
[1] = Metabolic stability in human plasma assessed as parent compound remaining at 10 uM measured after 30 mins; format: ADME, cell-free; details: read-out: Stability
Outline: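 Citrated human plasma spiked to final 10 μM, incubated at 37 °C for 0, 30 and 120 min; quenched with acetonitrile containing internal standard, vortexed, centrifuged at 4 °C; parent remaining quantified by LC-MS/MS in MRM mode on C18 column, formic acid water/acetonitrile gradient.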

A549 [2] = experiment: Inhibition of cell proliferation in human A549 cells assessed as reduction in Ki-67 expression; format: functional, cell-based
Outline: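 A549 cells immunostained for Ki67 with fluorescent secondary antibody; nuclei counterstained with 1 μM Hoechst 33342; confocal imaging; at least three independent experiments, mean ± SEM.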

[3] = test system: Lewis lung carcinoma cell line; experiment: Antitumor activity against mouse Lewis lung carcinoma cell line allografted in male C57BL/6 mouse model assessed as reduction in tumor formation at 10 mg/kg, po measured every other day for 3 weeks; format: functional, organism-based
Outline: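 Syngeneic model: 6-week-old male C57BL/6 mice given 3 × 10^5 LLC cells in 50 μL PBS subcutaneously in the flank. At day 7, mice were randomized to vehicle PO daily or 10 mg/kg PO every other day for 3 weeks. Caliper volume was taken every 2 days as ([…])/2, with tumor weight at end. Spleen size and weight were recorded. Ki67 and cleaved caspase-3 were scored by IHC (DAB, hematoxylin).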

[4] = target: T1, Phospholipase D1 (Mus musculus) (UniProt Q9Z280); experiment: In vivo inhibition of PLD1 in male C57BL/6 mouse allografted with mouse Lewis lung carcinoma cell line assessed as decrease in CD163+ anti-inflammatory M2 macrophage population at 10 mg/kg, po by immunofluorescence analysis; format: functional, organism-based
T1 sequence (whole entry): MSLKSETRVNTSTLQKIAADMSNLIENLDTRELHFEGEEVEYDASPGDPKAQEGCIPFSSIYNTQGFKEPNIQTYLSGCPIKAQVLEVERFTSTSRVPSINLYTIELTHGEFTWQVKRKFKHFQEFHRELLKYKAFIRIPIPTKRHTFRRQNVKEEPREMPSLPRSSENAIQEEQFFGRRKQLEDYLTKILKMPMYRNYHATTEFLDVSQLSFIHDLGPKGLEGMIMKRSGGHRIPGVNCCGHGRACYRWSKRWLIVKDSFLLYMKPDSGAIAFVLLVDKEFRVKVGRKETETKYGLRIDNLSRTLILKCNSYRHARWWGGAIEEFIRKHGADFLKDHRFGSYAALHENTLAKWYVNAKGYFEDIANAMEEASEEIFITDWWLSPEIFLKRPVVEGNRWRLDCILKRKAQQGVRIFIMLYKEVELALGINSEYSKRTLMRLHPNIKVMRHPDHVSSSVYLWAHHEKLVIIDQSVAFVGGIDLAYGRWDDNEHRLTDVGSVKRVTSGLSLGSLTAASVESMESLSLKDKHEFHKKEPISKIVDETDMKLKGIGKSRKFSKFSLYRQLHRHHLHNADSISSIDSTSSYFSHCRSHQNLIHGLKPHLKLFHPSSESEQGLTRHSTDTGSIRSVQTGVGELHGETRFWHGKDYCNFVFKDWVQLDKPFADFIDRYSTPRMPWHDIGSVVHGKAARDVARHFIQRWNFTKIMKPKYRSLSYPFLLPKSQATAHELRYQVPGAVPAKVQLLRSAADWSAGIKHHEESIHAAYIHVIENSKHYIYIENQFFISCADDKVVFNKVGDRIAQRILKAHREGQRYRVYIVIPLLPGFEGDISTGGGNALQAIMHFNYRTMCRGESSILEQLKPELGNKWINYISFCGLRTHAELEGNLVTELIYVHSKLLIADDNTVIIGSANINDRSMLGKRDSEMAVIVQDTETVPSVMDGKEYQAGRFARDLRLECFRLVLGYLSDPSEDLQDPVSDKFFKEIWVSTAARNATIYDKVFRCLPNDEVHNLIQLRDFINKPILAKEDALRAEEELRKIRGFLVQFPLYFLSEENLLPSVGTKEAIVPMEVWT
Outline: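 Same LLC syngeneic C57BL/6 model, 10 mg/kg PO every other day for 3 weeks. Tumor tissues were stained by immunofluorescence for CD80+ and CD163+ cells, CD8+ T cells, and CD4+/IL-17+ and Treg populations. Nuclei were counterstained with 1 μM Hoechst 33342 and imaged by confocal microscopy.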

A549 [5] = experiment: Induction of apoptosis in human A549 cells assessed as increase in cleaved PARP activity measured up to 48 hrs in presence of gemcitabine by flow cytometry analysis; format: functional, cell-based
Outline: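 A549 cells given compound, gemcitabine, or both. Apoptosis assessed by PI staining, annexin V flow cytometry, cleaved PARP immunoblot, and caspase-3 activity. For caspase-3: drugs at 10 μM for 48 h, then 1 μM NucView 488 substrate for 30 min, with 1 μM Hoechst 33342, read by plate fluorescence.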

remaining at 0.5 h, 10 µM [1]: 97.4%
Compound: O=C(CCc1c[nH]c2ccccc12)Nc1cc(C(F)(F)F)cc(C(F)(F)F)c1
inhibition (A549 [2]): Active
Activity [3]: Active
inhibition [4]: Active
Activity (A549 [5]): Active
